Broadly, the inhibition is how much of the control response was suppressed. A higher inhibition goes with a response far below the control.

Molecules are shown by their SMILES.

The target of experiment [1] is Nitric oxide synthase 1 (Rattus norvegicus) (UniProt P29476). Briefly: Percent inhibition towards rat striatal neuronal nitric oxide synthase (nNOs) at 1 mM concentration (value is mean +/- SEM). The method in brief:
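Rat striatal crude homogenate (two striata homogenized in Tris buffer with protease inhibitors, pH 7.6; 1000g supernatant). Conversion of L-[3H]-arginine to L-[3H]-citrulline in 25 mM Tris, 30 µM H4-biopterin, 10 µM FAD, 0.1 mM CaCl2, 10 µM L-arginine plus 50 nM tracer. Started with 0.75 mM NADPH; compound 1 mM final in DMSO; 37 °C, 30 min. Citrulline separated on Dowex-50W and counted by scintillation. Blank omits NADPH. Three experiments in triplicate, four rat striata each.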

Experiment [2] addresses Kynurenine 3-monooxygenase (Rattus norvegicus) (UniProt O88867). In words: Percent kynurenine 3-hydroxylase activity determined by the conversion of L-kynurenine to 3-hydroxykynurenine in rat striatum at 1 mM concentration of compound (value is mean +/- SEM). The format is tissue-based. In short, it runs like this: (§1)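 Enzyme source: rat striatal pellet (sucrose homogenate, 10000g), resuspended in 0.14 M KCl, 20 mM phosphate, pH 7. Incubation in 0.1 M phosphate, 4 mM MgCl2, 100 µM L-kynurenine with NADPH; compound 1 mM final in DMSO; 37 °C, 60 min. Stopped with cold perchloric acid. 3-Hydroxykynurenine measured by HPLC with electrochemical detection against a DHBA internal standard; activity expressed as nmol/h/g wet brain.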

Experiment [3] shares this target. In words: Inhibitory activity against kynurenine 3-hydroxylase at 1 mM concentration. The method in brief: as §1

Chain of Nitric oxide synthase 1 (Rattus norvegicus) (P29476 whole entry): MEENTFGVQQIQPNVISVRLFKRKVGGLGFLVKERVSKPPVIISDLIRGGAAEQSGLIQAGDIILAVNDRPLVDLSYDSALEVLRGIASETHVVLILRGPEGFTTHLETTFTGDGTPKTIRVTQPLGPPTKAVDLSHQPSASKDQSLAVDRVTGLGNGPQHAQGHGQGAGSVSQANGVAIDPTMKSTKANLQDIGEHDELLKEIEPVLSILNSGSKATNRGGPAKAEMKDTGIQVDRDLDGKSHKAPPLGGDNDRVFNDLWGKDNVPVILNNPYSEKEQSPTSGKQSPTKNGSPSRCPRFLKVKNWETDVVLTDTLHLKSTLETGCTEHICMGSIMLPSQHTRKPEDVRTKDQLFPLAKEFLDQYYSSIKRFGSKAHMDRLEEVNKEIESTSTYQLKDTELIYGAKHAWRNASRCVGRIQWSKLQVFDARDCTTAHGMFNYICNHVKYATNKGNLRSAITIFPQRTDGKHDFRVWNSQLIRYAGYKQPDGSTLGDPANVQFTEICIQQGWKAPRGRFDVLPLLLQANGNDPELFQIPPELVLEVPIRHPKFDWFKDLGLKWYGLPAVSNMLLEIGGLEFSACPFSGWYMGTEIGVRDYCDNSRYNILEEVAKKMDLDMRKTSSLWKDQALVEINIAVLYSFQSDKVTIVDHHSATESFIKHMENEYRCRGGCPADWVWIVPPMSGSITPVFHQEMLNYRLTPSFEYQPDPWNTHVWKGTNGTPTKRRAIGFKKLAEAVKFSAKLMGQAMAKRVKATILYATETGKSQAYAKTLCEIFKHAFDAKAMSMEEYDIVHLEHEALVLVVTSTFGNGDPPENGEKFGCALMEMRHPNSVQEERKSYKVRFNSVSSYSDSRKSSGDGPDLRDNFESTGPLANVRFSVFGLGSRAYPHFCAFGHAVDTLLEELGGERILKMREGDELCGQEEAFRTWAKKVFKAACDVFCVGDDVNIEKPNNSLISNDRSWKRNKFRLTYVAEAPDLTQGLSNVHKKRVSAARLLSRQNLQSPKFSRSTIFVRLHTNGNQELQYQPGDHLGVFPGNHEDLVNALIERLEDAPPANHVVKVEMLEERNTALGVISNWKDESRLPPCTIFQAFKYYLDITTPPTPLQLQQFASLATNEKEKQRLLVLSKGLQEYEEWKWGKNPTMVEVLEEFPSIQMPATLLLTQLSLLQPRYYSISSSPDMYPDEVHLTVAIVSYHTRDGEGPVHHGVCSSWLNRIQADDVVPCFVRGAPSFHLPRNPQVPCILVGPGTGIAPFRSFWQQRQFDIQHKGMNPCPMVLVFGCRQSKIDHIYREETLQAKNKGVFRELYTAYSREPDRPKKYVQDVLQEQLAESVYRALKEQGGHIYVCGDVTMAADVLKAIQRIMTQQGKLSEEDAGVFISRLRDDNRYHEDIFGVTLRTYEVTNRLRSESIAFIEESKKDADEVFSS
Chain of Kynurenine 3-monooxygenase (Rattus norvegicus) (O88867 whole entry, looked up): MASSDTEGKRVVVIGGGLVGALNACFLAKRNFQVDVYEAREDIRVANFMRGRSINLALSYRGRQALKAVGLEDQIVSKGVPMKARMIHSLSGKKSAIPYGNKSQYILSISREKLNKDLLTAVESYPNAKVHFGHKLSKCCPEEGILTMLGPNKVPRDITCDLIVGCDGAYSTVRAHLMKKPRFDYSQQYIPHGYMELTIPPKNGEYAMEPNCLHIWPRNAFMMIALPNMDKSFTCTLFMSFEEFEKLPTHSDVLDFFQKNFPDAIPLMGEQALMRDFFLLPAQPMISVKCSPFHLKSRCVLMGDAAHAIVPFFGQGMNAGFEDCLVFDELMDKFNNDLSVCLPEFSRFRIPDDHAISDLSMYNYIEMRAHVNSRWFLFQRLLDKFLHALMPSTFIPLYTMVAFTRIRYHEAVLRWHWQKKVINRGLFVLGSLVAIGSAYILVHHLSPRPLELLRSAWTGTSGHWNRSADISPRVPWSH

Regarding `CCCCC(=O)N1CCC(c2cc(OC)ccc2N)=N1`, the inhibition in experiment [1] was found to be 49.8%. Also, the Activity in experiment [2] is 120%.

Consider `COc1ccc(N)c(C2=NN(C(=O)C3CCC3)CC2)c1`, for which, in experiment [1], the inhibition was found to be 38.3%. In experiment [2], the Activity stood at 96.5%.

For the compound `CC(=O)N1CCC(c2cc(Cl)ccc2N)=N1`, the inhibition in experiment [1] came out at 47.6%. This compound also showed an Activity in experiment [2] of 111%.

Regarding `COc1ccc(N)c(C2=NN(C(=O)C3CCCC3)CC2)c1`, in experiment [1], the inhibition turned out to be 49.9%. In experiment [2], this compound showed an Activity of 105%.

In turn, `COc1ccc(N)c(C2=NN(C(=O)C3CCCCC3)CC2)c1` showed an inhibition in experiment [1] of 62.2%. In experiment [2], this compound showed an Activity of 87.4%.

In turn, `COc1ccc(N)c(C(=O)CC(NC(C)=O)C(=O)O)c1` (stereo not drawn) registered an inhibition in experiment [1] of 68.5%. The same compound returned an Activity in experiment [2] of 101%.

In turn, `Nc1ccc(Cl)cc1C1=NN(C(=O)C2CC2)CC1` had an inhibition in experiment [1] of 70.2%. Moreover, the Activity in experiment [2] amounted to 98.1%.

In turn, `COc1ccc(N)c(C2=NN(C(=O)C3CC3)CC2)c1` registered an inhibition in experiment [1] of 62.2%. The same compound had an Activity in experiment [2] of 123%.

In the case of `COc1ccc(N)c(C2=NN(C(=O)c3ccccc3)CC2)c1`, in experiment [1], the inhibition is 58.9%.

`Nc1ccccc1C1=NN(C(=O)c2ccccc2)CC1`: the inhibition in experiment [1] was 57%. The compound also returned an Activity in experiment [2] of 82.5%.

Take `COc1ccc(N)c(C2=NN(C(C)=O)CC2)c1`: the inhibition in experiment [1] was determined as 38%. In experiment [2], this compound had an Activity of 98.8%.

In the case of `CCC(=O)N1CCC(c2cc(OC)ccc2N)=N1`, the values for the inhibition in experiment [3] and in experiment [1] were 18.9% and 53.3%, respectively. Moreover, the Activity in experiment [2] was determined as 81.1%.

The compound `Nc1ccc(Cl)cc1C1=NN(C(=O)c2ccccc2)CC1` yielded an inhibition in experiment [1] of 61.1%. Further, in experiment [2], the Activity is 106%.

For the compound `Nc1ccccc1C1=NN(C(=O)C2CC2)CC1`, the inhibition in experiment [1] came to 38.8%. In addition, the Activity in experiment [2] worked out at 86.9%.

Compound `CCCC(=O)N1CCC(c2cc(OC)ccc2N)=N1` displayed an inhibition in experiment [1] of 34.7%. Moreover, the Activity in experiment [2] is 96.4%.

Regarding `CCCC(=O)NC(CC(=O)c1cc(OC)ccc1N)C(=O)O` (stereo not drawn), the inhibition in experiment [1] turned out to be 45%. Besides, the Activity in experiment [2] stood at 88.7%.

Turning to `CCC(=O)N1CCC(c2ccccc2N)=N1`, the inhibition in experiment [1] came out at 36.5%. The Activity in experiment [2] was determined as 85.2%.

For `CCCC(=O)N1CCC(c2cc(Cl)ccc2N)=N1`, the inhibition in experiment [1] turned out to be 34.4%. In experiment [2], this compound yielded an Activity of 97.7%.

`CCCC(=O)N1CCC(c2ccccc2N)=N1` registered an inhibition in experiment [1] of 52.4%. This compound displayed an Activity in experiment [2] of 85%.

In turn, `CCC(=O)N1CCC(c2cc(Cl)ccc2N)=N1` had an inhibition in experiment [1] of 46.1%. In experiment [2], the Activity came to 97.7%.

Regarding `CC(=O)N1CCC(c2ccccc2N)=N1`, the inhibition in experiment [3] turned out to be 22.1%; in experiment [1], 33.7%. Also, the Activity in experiment [2] turned out to be 77.8%.
